# Source: PMC4011022 (Molecular cell, 2014)
# Where two headings read alike, the source gives them in different places.
# What was measured:
# [1] = target: T1, CK2α (casein kinase-2 catalytic subunit) (Homo sapiens, UniProt P68400); assay type: binding
# In short: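 GST-tagged CK2α was expressed in E. coli and purified. Twenty μg, held on glutathione beads, was incubated overnight at 4 °C with [3H]IP6 (10–20 Ci/mmol) in 40 mM Tris pH 8.0, 150 mM NaCl, 1 mM MgCl2, 4% glycerol and 0.1% Triton. Unlabeled IP6 was added over a concentration series as competitor. Controls were buffer or GST alone. Data are mean ± SE of at least three independent experiments.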
# [2] = target: T1, CK2α (casein kinase-2 catalytic subunit); test: competition of [3H]IP6 radioligand binding to purified recombinant GST-CK2α
# T1 sequence (P68400 whole entry): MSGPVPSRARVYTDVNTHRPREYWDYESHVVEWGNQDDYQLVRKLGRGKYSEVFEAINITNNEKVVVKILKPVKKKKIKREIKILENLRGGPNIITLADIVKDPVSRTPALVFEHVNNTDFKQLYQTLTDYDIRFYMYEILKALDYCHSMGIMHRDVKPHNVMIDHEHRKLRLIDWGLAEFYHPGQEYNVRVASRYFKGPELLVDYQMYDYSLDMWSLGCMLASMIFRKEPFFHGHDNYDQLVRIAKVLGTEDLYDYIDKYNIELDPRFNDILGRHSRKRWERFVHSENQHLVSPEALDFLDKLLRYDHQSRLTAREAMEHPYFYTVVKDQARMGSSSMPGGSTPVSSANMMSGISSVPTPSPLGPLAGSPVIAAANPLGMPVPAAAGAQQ
IC50 [1] [µM],IC50 [2] [µM],SMILES
14,–,O=P(O)(O)O[C@H]1[C@H](OP(=O)(O)O)[C@@H](OP(=O)(O)O)[C@H](OP(=O)(O)O)[C@@H](OP(=O)(O)O)[C@H]1OP(=O)(O)O [IP6]
–,~0.4,O=P(O)(O)O[C@H]1[C@@H](OP(=O)(O)O)[C@H](OP(=O)(O)O)[C@@H](OP(=O)(O)OP(=O)(O)O)[C@H](OP(=O)(O)O)[C@H]1OP(=O)(O)O [IP7]
